Values after ≈ are worked out from the molar mass of the structure shown.
Legend:
Format in all cases: functional
[1] = tested on: Staphylococcus aureus; experiment: Antibacterial activity against erythromycin-susceptible Staphylococcus aureus ATCC 25923 by broth microdilution method
In short: (§1)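 Broth microdilution MIC following the NCCL-recommended method. Panel of sensitive and resistant Gram-positive strains: S. pyogenes S2 (erythromycin-susceptible clinical isolate), S. aureus ATCC25923 and S. pneumoniae ATCC49619 (erythromycin-susceptible). Azithromycin and clarithromycin were run alongside as references.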

[2] = tested on: Streptococcus pneumoniae; experiment: Antibacterial activity against erythromycin-resistant Streptococcus pneumoniae B1 expressing ermB gene by broth microdilution method
In short: (§2)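 MICs measured in vitro by broth microdilution following NCCL recommendations, against a Gram-positive panel of sensitive and resistant strains. Azithromycin and clarithromycin were tested alongside as references.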

[3] = tested on: Staphylococcus aureus; experiment: Antibacterial activity against clinically isolated penicillin-resistant Staphylococcus aureus by broth microdilution method
In short: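 Clinical penicillin-resistant S. aureus isolate, not further characterized, tested in a Gram-positive panel. MIC was measured by broth microdilution following NCCL recommendations, with azithromycin and clarithromycin as references.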

[4] = tested on: Streptococcus pneumoniae; experiment: Antibacterial activity against erythromycin-resistant Streptococcus pneumoniae AB11 expressing ermB and mefA genes by broth microdilution method; in short: as §2
[5] = tested on: Staphylococcus aureus; experiment: Antibacterial activity against methicillin-susceptible Staphylococcus aureus ATCC 29213 by broth microdilution method; in short: as §2
[6] = tested on: Streptococcus pneumoniae; experiment: Antibacterial activity against erythromycin-susceptible Streptococcus pneumoniae ATCC 49619 by broth microdilution method; in short: as §1
[7] = tested on: Streptococcus pneumoniae; experiment: Antibacterial activity against erythromycin-resistant Streptococcus pneumoniae A22072 expressing mefA gene by broth microdilution method; in short: as §2
[8] = tested on: Streptococcus pyogenes; experiment: Antibacterial activity against clinically isolated erythromycin-susceptible Streptococcus pyogenes S2 by broth microdilution method; in short: as §1
[9] = tested on: Streptococcus pyogenes; experiment: Antibacterial activity against clinically isolated erythromycin-resistant Streptococcus pyogenes R2 by broth microdilution method; in short: as §2

SMILES	MIC [1] [µg/mL]	MIC [2] [µg/mL]	MIC [3] [µg/mL]	MIC [4] [µg/mL]	MIC [5] [µg/mL]	MIC [6] [µg/mL]	MIC [7] [µg/mL]	MIC [8] [µg/mL]	MIC [9] [µg/mL]
CC[C@H]1OC(=O)[C@@H](C)[C@H](O[C@H]2C[C@@](C)(OC)[C@@H](OC(=O)NNC(=O)/C=C/c3ccc([N+](=O)[O-])cc3)[C@H](C)O2)[C@@H](C)[C@H](O[C@H]2O[C@@H](C)C[C@@H](N(C)C)[C@@H]2O)[C@@](C)(O)C[C@H](C)CN(C)[C@@H](C)[C@@H]2OC(=O)O[C@@]12C	2 (≈ 1.98 µM)	16 (≈ 15.9 µM)	16 (≈ 15.9 µM)	8 (≈ 7.94 µM)	8 (≈ 7.94 µM)	2 (≈ 1.98 µM)	0.5 (≈ 0.496 µM)	0.25 (≈ 0.248 µM)	≥ 128
CC[C@H]1OC(=O)[C@@H](C)[C@H](O[C@H]2C[C@@](C)(OC)[C@@H](OC(=O)NNC(=O)/C=C/c3ccc(C#N)cc3)[C@H](C)O2)[C@@H](C)[C@H](O[C@H]2O[C@@H](C)C[C@@H](N(C)C)[C@@H]2O)[C@@](C)(O)C[C@H](C)CN(C)[C@@H](C)[C@@H]2OC(=O)O[C@@]12C	4 (≈ 4.05 µM)	64 (≈ 64.8 µM)	8 (≈ 8.1 µM)	64 (≈ 64.8 µM)	8 (≈ 8.1 µM)	16 (≈ 16.2 µM)	2 (≈ 2.02 µM)	0.5 (≈ 0.506 µM)	≥ 128
CC[C@H]1OC(=O)[C@@H](C)[C@H](O[C@H]2C[C@@](C)(OC)[C@@H](OC(=O)NNC(=O)/C=C/c3ccc(F)cc3)[C@H](C)O2)[C@@H](C)[C@H](O[C@H]2O[C@@H](C)C[C@@H](N(C)C)[C@@H]2O)[C@@](C)(O)C[C@H](C)CN(C)[C@@H](C)[C@@H]2OC(=O)O[C@@]12C	2 (≈ 2.04 µM)	64 (≈ 65.2 µM)	16 (≈ 16.3 µM)	16 (≈ 16.3 µM)	8 (≈ 8.15 µM)	16 (≈ 16.3 µM)	2 (≈ 2.04 µM)	0.5 (≈ 0.51 µM)	64 (≈ 65.2 µM)
CC[C@H]1OC(=O)[C@@H](C)[C@H](O[C@@H]2C[C@](C)(OC)[C@H](OC(=O)NNC(=O)/C=C/c3ccc([N+](=O)[O-])cc3)[C@@H](C)O2)[C@H](C)[C@H](O[C@H]2O[C@@H](C)C[C@@H](N(C)C)[C@@H]2O)[C@@](C)(O)C[C@H](C)CN(C)[C@@H](C)[C@H](OC(=O)NCc2ccccc2)[C@@]1(C)O	0.5 (≈ 0.448 µM)	4 (≈ 3.59 µM)	2 (≈ 1.79 µM)	2 (≈ 1.79 µM)	2 (≈ 1.79 µM)	0.25 (≈ 0.224 µM)	0.12 (≈ 0.108 µM)	0.5 (≈ 0.448 µM)	16 (≈ 14.3 µM)
CC[C@H]1OC(=O)[C@@H](C)[C@H](O[C@@H]2C[C@](C)(OC)[C@H](OC(=O)NNC(=O)/C=C/c3ccc(Br)cc3)[C@@H](C)O2)[C@H](C)[C@H](O[C@H]2O[C@@H](C)C[C@@H](N(C)C)[C@@H]2O)[C@@](C)(O)C[C@H](C)CN(C)[C@@H](C)[C@H](OC(=O)NCc2ccccc2)[C@@]1(C)O	0.5 (≈ 0.435 µM)	1 (≈ 0.87 µM)	2 (≈ 1.74 µM)	1 (≈ 0.87 µM)	2 (≈ 1.74 µM)	0.25 (≈ 0.218 µM)	0.12 (≈ 0.104 µM)	0.25 (≈ 0.218 µM)	16 (≈ 13.9 µM)
CC[C@@H]1OC(=O)[C@H](C)[C@@H](O[C@H]2C[C@@](C)(OC)[C@@H](OC(=O)NNC(=O)/C=C/c3ccco3)[C@H](C)O2)[C@@H](C)[C@@H](O[C@@H]2O[C@H](C)C[C@H](N(C)C)[C@H]2O)[C@](C)(O)C[C@@H](C)CN(C)[C@H](C)[C@@H](OC(=O)NCc2ccc(OC)cc2)[C@]1(C)O	1 (≈ 0.917 µM)	2 (≈ 1.83 µM)	2 (≈ 1.83 µM)	8 (≈ 7.34 µM)	4 (≈ 3.67 µM)	0.5 (≈ 0.459 µM)	0.25 (≈ 0.229 µM)	0.25 (≈ 0.229 µM)	64 (≈ 58.7 µM)
CC[C@H]1OC(=O)[C@H](C)[C@@H](O[C@H]2C[C@@](C)(OC)[C@@H](O)[C@H](C)O2)[C@H](C)[C@@H](O[C@@H]2O[C@H](C)C[C@H](N(C)C)[C@H]2O)[C@](C)(O)C[C@@H](C)C(=O)[C@H](C)[C@@H](O)[C@]1(C)O [ERYTHROMYCIN]	0.06 (≈ 0.0818 µM)	> 128	0.25 (≈ 0.341 µM)	256 (≈ 349 µM)	0.12 (≈ 0.164 µM)	0.03 (≈ 0.0409 µM)	8 (≈ 10.9 µM)	0.12 (≈ 0.164 µM)	≥ 128
CC[C@H]1OC(=O)[C@@H](C)[C@H](O[C@H]2C[C@@](C)(OC)[C@@H](OC(=O)NNC(=O)/C=C/c3ccco3)[C@H](C)O2)[C@@H](C)[C@H](O[C@H]2O[C@@H](C)C[C@@H](N(C)C)[C@@H]2O)[C@@](C)(O)C[C@H](C)CN(C)[C@@H](C)[C@@H]2OC(=O)O[C@@]12C	2 (≈ 2.1 µM)	32 (≈ 33.6 µM)	4 (≈ 4.2 µM)	16 (≈ 16.8 µM)	8 (≈ 8.39 µM)	8 (≈ 8.39 µM)	1 (≈ 1.05 µM)	0.25 (≈ 0.262 µM)	≥ 128
CC[C@@H]1OC(=O)[C@H](C)[C@@H](O[C@H]2C[C@@](C)(OC)[C@@H](OC(=O)NNC(=O)/C=C/c3ccccc3OC)[C@H](C)O2)[C@@H](C)[C@@H](O[C@@H]2O[C@H](C)C[C@H](N(C)C)[C@H]2O)[C@](C)(O)C[C@@H](C)CN(C)[C@H](C)[C@@H](OC(=O)NCc2ccccc2)[C@]1(C)O	0.5 (≈ 0.454 µM)	16 (≈ 14.5 µM)	2 (≈ 1.82 µM)	8 (≈ 7.27 µM)	2 (≈ 1.82 µM)	0.5 (≈ 0.454 µM)	0.5 (≈ 0.454 µM)	0.25 (≈ 0.227 µM)	32 (≈ 29.1 µM)
